Compound activity: PubChem BioAssay, The Scripps Research Institute Molecular Screening Center
Compounds with a hit are over-represented: about 1.9% of the library has one in this group of screens.
CHRM5 antagonist – antagonists of human muscarinic M5 receptor (CHRM5); P08912; CHO-hM5 cells, Fluo-8 calcium fluorescence, ACh EC80; inhibition, % at 3 µM; 360,000 compounds, 0.59% hits; AID 624040;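 active = inhibition above a per-plate cutoff, the mean of that plate's test compounds plus 3 SD, cut at about 27% in these data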
M5 PAM – positive allosteric modulators of human muscarinic M5 receptor; CHO-K1 hM5, Fluo-8 calcium, ACh EC20 PAM; 0% = ACh EC20, 100% = ACh EC100; P08912; 360,000 compounds, 0.3% hits; activation, % at 3 µM;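 active = activation above the run cutoff, the mean activation of all test compounds plus 3 SD, cut at about 18% in these data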
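System: CHO-K1 cell line with stable human muscarinic M5 receptor expression | Also added: EC20 acetylcholine as agonist stimulus | Compound: One concentration, 3 µM final (nominal) | Timing: Fluo-8 loading 80 min at 37 °C plus 30 min room temperature | Measured by: Fluo-8 calcium dye fluorescence, kinetic read | Read-out basis: % activation, ACh-normalized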
M4 ag – agonists of human muscarinic M4 receptor (CHRM4); AID 624127; 360,000 compounds, 0.14% hits; activation, % at 3 µM; P08173; CHO-K1 hM4/Gqi5, Fluo-8 calcium fluorescence; vehicle 0%, full acetylcholine response 100%;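 active = activation above the run mean over all test wells plus 3 SD, cut at about 32% in these data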;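 note: peak over basal fluorescence ratio per well then scaled between controls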
Target sequence (P08173 whole entry, looked up): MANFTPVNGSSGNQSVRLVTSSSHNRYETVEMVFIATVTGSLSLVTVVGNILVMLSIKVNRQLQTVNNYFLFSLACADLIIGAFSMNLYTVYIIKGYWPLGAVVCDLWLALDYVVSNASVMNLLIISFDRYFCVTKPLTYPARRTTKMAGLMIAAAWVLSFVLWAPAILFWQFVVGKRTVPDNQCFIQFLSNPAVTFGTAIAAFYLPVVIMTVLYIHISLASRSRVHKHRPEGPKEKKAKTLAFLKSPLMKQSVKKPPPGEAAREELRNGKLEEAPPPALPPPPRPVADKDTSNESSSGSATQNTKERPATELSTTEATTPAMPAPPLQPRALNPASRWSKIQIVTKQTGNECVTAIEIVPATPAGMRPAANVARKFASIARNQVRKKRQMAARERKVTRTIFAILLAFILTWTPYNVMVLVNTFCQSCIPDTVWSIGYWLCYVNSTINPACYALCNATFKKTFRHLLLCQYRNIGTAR
CHRM4 PAM – positive allosteric modulators of human muscarinic M4 receptor. P08173. AID 624126. activation, % at 3 µM. 360,000 compounds, 0.4% hits. CHO-K1 hM4/Gqi5, Fluo-8 calcium fluorescence, ACh EC20; 0% = ACh EC20, 100% = maximal ACh;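 active = activation above its plate's cutoff, the mean activation of sample wells plus 3 SD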
CHRM4 antagonist – antagonists of human muscarinic M4 receptor (CHRM4). CHO-hM4 cells, ACh EC80, Fluo-8 calcium fluorescence. P08173. inhibition, % at 3 µM. 360,000 compounds, 0.73% hits;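 active = inhibition above its plate's cutoff, the mean inhibition of sample wells plus 3 SD, cut at about 27% in these data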
CHRM5 agonist – CHRM5 agonism in calcium assay; P08912; CHO-K1 hM5 cells, Fluo-8 calcium fluorescence; 0% DMSO wells, 100% maximal acetylcholine response; activation, % at 3 µM; 360,000 compounds, 0.19% hits; AID 624037;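 active = activation above the run's mean over test compounds plus 3 SD, cut at about 23% in these data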;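 note: signal is peak over basal fluorescence ratio across the kinetic read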
Of the large screens only hits and unclear results are named; the others gave an inactive call.

COc1ccc(NC(=O)c2ccccc2N2C(=O)C3C4C=CC(C5CC45)C3C2=O)c(OC)c1 (stereo unspecified)	CHRM4 PAM 15.0
O=C(O)/C=C(\Oc1ccccc1)C1(O)CCCCC1	none
COC(=O)C1CCN(C2CN(Cc3ccccc3)S(=O)(=O)C2)CC1 (stereo unspecified)	none
OC(CCN1CCOCC1)(c1ccc(Cl)cc1)C1CCCCC1 (stereo unspecified)	CHRM5 antagonist 29.2, CHRM4 antagonist 39.2
CCN(CC)c1ccc(C2C(C(=O)OCCOC)=C(C)NC3=C2C(=O)CCC3)cc1 (stereo unspecified)	CHRM4 antagonist 35
COc1ccc(C(C(=O)NCC2CCCO2)N(C(=O)c2snc(C(N)=O)c2N)c2ccccc2C)cc1OC (stereo unspecified)	none
Fc1ccccc1CN1CCCN(C(=S)Nc2cccc(Cl)c2)C1	CHRM5 antagonist 29
Cc1cc(C(=O)N/N=C/c2c(C)nn(-c3ccccc3)c2C)n[nH]1	M5 PAM 19
NS(=O)(=O)c1cccc(NC(=O)c2ccccc2NS(=O)(=O)c2ccc(F)cc2)c1	none
CCN(CC)S(=O)(=O)c1ccc(C(=O)Nc2c3c(nn2C(C)(C)C)CS(=O)(=O)C3)cc1	CHRM4 antagonist 27
Cc1cccc(-n2cnc3sc(C)c(C)c3c2=O)c1	CHRM5 antagonist 35
COc1ccc(-n2c(C)nc3c(cnn3-c3ccc(C)c(C)c3)c2=O)cc1	CHRM4 antagonist 30.5
CCC(c1nc2ccccc2[nH]1)n1c(=O)c(-c2cccnc2)nc2ccccc21 (stereo unspecified)	none
O=C(NNc1ccccc1Br)C(O)(c1cccc(C(F)(F)F)c1)c1cccc(C(F)(F)F)c1	CHRM5 antagonist 29
C=C1c2cc(C)ccc2NC(=O)N1c1ccc(C)cc1	CHRM4 PAM 29
CCN(Cc1ccccc1)C(=O)CCS(=O)(=O)c1ccc2c(c1)CCN2C(C)=O	none
Cc1cc(NC(=O)CCCN2C(=O)c3cccc4cccc(c34)C2=O)no1	CHRM4 PAM 19.3
COc1ccc(CNC2CCCc3ccccc32)cc1OC (stereo unspecified)	none
CCN(CC)S(=O)(=O)c1ccc(OCCNS(C)(=O)=O)cc1	CHRM5 antagonist 29
Cc1cccc(C)c1NC(=O)C1c2ccccc2OCC(=O)N1CCc1ccccc1 (stereo unspecified)	none
COc1ccccc1-c1cc(C2CC2)nc(N)c1C#N	none
CN1CCC2(CC1)N=C(c1ccc(F)cc1)C(=S)N2C(=O)c1ccccc1	CHRM5 antagonist 40
CC(C)OP(=O)(OC(C)C)C(Nc1cccc(C(=O)O)c1)c1ccccc1 (stereo unspecified)	none
Cc1ccc2nc(-c3ccc(NC(=O)C(C)Sc4nncs4)cc3)sc2c1 (stereo unspecified)	CHRM4 antagonist 28.7
CCN(CC(=O)Nc1c(F)cccc1F)C(=O)c1ccc2c(c1)OCO2	none
COc1ccc(-c2cc(C(=O)N3CCN(c4ccccc4)CC3)c3ccccc3n2)cc1	none
C/C(=N\NC(=S)NC(C)C)c1ccc(Cl)s1	CHRM4 antagonist 27
CS(=O)(=O)N1CCN(c2ccc([N+](=O)[O-])c3cccnc23)CC1	CHRM4 antagonist 35
CCN(CC)S(=O)(=O)c1ccc(N2CCOCC2)c(NC(=O)CCC2CCCCC2)c1	none
CCCCCCCc1nc2sc3c(c2c(=O)n1N)CC(C)(C)OC3	none
CCn1cc([N+](=O)[O-])c(C(=O)N2CCCCCC2)n1	none
Cc1nc(-c2ccncc2)nc(NCCNc2ccc(C(F)(F)F)cn2)c1Cl	none
C/C(=N\OCC(=O)N/N=C/c1ccc(C)cc1O)c1cccs1	M5 PAM 33
COc1ccc(CNCc2ccc(OC)c3ccccc23)cc1	none
Cc1c(C(c2cc3c(cc2Br)OCO3)c2c(C)n(C)n(-c3ccccc3)c2=O)c(=O)n(-c2ccccc2)n1C	CHRM4 antagonist 44
